# pIC50: −log10 of the molar value.
# Columns and labels:
# P. aeruginosa DK2 [1] = test: MIC by micro broth dilution; type: cell-based, Pseudomonas aeruginosa; conditions: for MIC: Pseudomonas aeruginosa, DK2, 18 h, read-out: MIC, derivative alone, P. aeruginosa DK2, 18 h, 100% growth inhibition; for MIC, antibiotic alone: P. aeruginosa DK2
# P. aeruginosa DK2 [2] = test: Oxidative stress; type: cell-based, Pseudomonas aeruginosa; conditions: PB 0.25 or 0.5 μg/mL; 15 or A22 4 or 8 μg/mL, with or without PB
# In short: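 Culture diluted to 0.01 and treated with compounds. At OD600 1.0, 3 mL collected, washed in 1 mL PBS, then resuspended in PBS with 0.2 mol/L H2O2 and shaken 15 min at 37 ℃. Suspensions diluted 10^1–10^7 in PBS, 5 μL spotted onto LB agar, and incubated 37 ℃ for 1–2 days before colony counting.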
# P. aeruginosa DK2 [3] = test: Time-kill assay; type: cell-based, Pseudomonas aeruginosa; conditions: for Effect on bacterial growth when used alone (time-kill): A22 10 or 20 μmol/L, PB 0.5 or 1 μg/mL
# P. aeruginosa DK2 [4] = test: Resistance assay by serial passaging; type: cell-based, Pseudomonas aeruginosa; conditions: passaged with PB alone (64 μg/mL); start 256 μg/mL
# P. aeruginosa DK2 [5] = test: Intracellular NADH oxidase; type: cell-based, Pseudomonas aeruginosa
# In short: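 Bacteria treated with compounds singly and in combination; 1 mL harvested at OD600 = 1.0. NOX activity measured with a commercial kit by its extraction method and expressed as relative activity.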
# CYP1A2 = target: T1, CYP1A2 (Homo sapiens, UniProt P05177); test: Human CYP450 inhibition assay; type: in vitro ADME
# T1 sequence (P05177 1-516): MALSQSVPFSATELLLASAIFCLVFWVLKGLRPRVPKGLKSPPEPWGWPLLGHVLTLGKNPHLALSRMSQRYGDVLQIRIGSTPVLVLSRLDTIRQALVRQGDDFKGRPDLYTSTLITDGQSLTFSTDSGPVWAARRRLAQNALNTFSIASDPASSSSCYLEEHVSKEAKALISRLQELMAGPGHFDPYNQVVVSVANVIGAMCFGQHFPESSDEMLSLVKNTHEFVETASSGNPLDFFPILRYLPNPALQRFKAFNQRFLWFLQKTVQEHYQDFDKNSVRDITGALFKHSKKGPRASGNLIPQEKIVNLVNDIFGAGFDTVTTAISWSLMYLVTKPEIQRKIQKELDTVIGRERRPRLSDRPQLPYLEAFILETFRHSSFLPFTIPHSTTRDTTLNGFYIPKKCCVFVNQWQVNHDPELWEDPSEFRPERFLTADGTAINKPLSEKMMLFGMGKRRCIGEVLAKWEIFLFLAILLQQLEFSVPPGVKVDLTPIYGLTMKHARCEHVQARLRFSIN
# [6] = Stability in liver microsomes; type: in vitro ADME, human
# P. aeruginosa DK2 [7] = test: Biofilm production assay; type: cell-based, Pseudomonas aeruginosa
# In short: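 Overnight LB culture (37 ℃, 200 rpm) diluted to OD600 0.01 and treated with compound alone or with polymyxin B. Cells inoculated 1:100 into CPG medium and grown 24 h at 37 ℃, then stained 30 min with 0.1% crystal violet. After water rinses and 1 h air drying, dye solubilised in 95% ethanol; OD570 read. For imaging, coverslip biofilms washed with PBS (pH 7.2), dried 60 ℃ 30 min, stained 15 min with acridine orange/ethidium bromide and examined by confocal microscopy.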
# [8] = Stability in liver microsomes; type: in vitro ADME, mouse
# CYP2C19 = CYP2C19 (Homo sapiens, UniProt P33261); test: Human CYP450 inhibition assay; type: in vitro ADME; conditions: Inhibition for CYP isoforms IC50, 2C19, human liver microsomes, 40 min
# CYP2C8 = target: T2, CYP2C8 (Homo sapiens, UniProt P10632); test: Human CYP450 inhibition assay; type: in vitro ADME
# T2 sequence (P10632 1-490): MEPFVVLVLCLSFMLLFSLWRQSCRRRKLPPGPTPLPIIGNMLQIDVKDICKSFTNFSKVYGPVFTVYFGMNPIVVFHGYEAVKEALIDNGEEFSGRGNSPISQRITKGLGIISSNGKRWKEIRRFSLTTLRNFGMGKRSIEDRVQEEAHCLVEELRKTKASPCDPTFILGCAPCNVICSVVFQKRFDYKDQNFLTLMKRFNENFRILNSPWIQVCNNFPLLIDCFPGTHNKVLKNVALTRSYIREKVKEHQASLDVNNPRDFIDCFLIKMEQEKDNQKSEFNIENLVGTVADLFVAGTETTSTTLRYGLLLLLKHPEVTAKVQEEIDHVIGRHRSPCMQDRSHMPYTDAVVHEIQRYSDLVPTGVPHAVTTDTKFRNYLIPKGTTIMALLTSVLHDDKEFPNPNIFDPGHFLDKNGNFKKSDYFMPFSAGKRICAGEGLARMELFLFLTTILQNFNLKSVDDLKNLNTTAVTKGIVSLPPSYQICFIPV
# 293 T = test: Mammalian cytotoxicity, CCK8; type: cell-based; conditions: Homo sapiens, HEK-293T, 24 h, read-out: 293 T IC50, CCK8, 1 day incubation
# In short: (§1)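 Cells seeded at 10,000 per well in medium with 10% serum. Serially diluted compound added 24 h later and incubated 1 day. Viability measured with CCK8 reagent per kit instructions and expressed as percent of vehicle-treated cells (set to 100).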
# CYP2D6 = CYP2D6 (Homo sapiens, UniProt P10635); test: Human CYP450 inhibition assay; type: in vitro ADME
# HUVEC = test: Mammalian cytotoxicity, CCK8; type: cell-based; conditions: Homo sapiens, 24 h, read-out: HUVEC IC50, CCK8, 1 day incubation
# In short: as §1
# CYP2B6 = target: T3, CYP2B6 (Homo sapiens, UniProt P20813); test: Human CYP450 inhibition assay; type: in vitro ADME
# T3 sequence (P20813 1-491): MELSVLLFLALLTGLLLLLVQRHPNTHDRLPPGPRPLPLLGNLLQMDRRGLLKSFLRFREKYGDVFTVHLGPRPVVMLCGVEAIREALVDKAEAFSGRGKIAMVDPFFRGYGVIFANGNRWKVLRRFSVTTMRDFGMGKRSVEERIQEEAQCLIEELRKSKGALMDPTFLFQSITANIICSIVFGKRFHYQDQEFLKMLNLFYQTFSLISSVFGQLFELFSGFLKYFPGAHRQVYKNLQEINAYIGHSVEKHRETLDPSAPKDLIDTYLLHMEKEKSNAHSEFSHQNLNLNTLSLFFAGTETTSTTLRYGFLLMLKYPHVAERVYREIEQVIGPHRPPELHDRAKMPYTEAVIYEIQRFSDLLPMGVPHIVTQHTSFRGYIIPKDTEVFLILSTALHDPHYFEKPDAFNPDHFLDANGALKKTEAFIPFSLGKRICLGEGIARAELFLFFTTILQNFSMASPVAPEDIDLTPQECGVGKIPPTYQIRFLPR
# hERG potassium channels = hERG potassium channels (Homo sapiens, UniProt Q12809); test: hERG channel Qpatch assay; type: cell-based
# P. aeruginosa DK2 [9] = test: Intracellular ROS detection; type: cell-based, Pseudomonas aeruginosa; conditions: alone and in combination with PB
# In short: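 Drug-treated bacteria collected and suspended in DCFH-DA (final 10 μmol/L), then incubated 20 min at 37 ℃. Cells resuspended in LB, centrifuged 5000 rpm for 5 min and washed to remove free probe. Fluorescence read at 488 nm excitation and 525 nm emission.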
# [10] = Plasma protein binding assay; type: in vitro ADME; conditions: human
# In short: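 Equilibrium dialysis: compound-spiked plasma placed on the donor side, blank buffer on the receiver side, 5 h at 37 ℃; T0 plasma samples also taken. Donor and receiver aliquots matrix-matched with the opposite matrix. Quenched with acetonitrile containing internal standard, vortexed, centrifuged 4000×g 10 min, and supernatant diluted with water. Analysed by LC–MS/MS alongside reference compounds.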
# Water solubility assay = type: physicochemical; conditions: thermodynamic from solid
# In short: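 Standard curve made from methanol solutions (0.56–0.0011 mg/mL) using HPLC UV peak area at 254 nm. Excess solid stirred in water for 24 h to give a […] solution, then analysed by HPLC at 254 nm. Solubility calculated from the standard curve.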
# CYP2C9 = CYP2C9 (Homo sapiens, UniProt P11712); test: Human CYP450 inhibition assay; type: in vitro ADME
# P. aeruginosa DK2 [11] = test: Bacterial ATP level assay; type: cell-based, Pseudomonas aeruginosa
# In short: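 Cells treated with compounds singly and in combination and harvested at OD600 = 1.0 (2 mL), centrifuged, then extraction solution added. Lysed by sonication in an ice bath; extract kept on ice. Absorbance read at 340 nm at 10 s and again after 3 min at 25 ℃ using a commercial ATP kit. ATP expressed relative to control.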
# P. aeruginosa DK2 [12] = test: Murine wound infection model; type: in vivo, BALB/c female mice; conditions: mouse
# In short: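 Female mice, 6–8 weeks old and 20–22 g, were anesthetized with 4% chloral hydrate and shaved dorsally. A ~5 mm wound was made and inoculated with 30 μL DK2 (5 × 10^8 CFU). From 48 h post-infection, wounds received saline, polymyxin alone, or polymyxin plus test compound twice daily. Test compound was given in saline with 0.1% Tween 80 and polymyxin in saline. Wounds and body weight were monitored daily. Wound tissue was homogenized in sterile PBS and plated for CFU.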
# CYP3A4 = CYP3A4 (Homo sapiens, UniProt P08684); test: Human CYP450 inhibition assay; type: in vitro ADME
# P. aeruginosa PAO1 = test: C. elegans liquid medium killing and rescue assay; type: in vivo, Caenorhabditis elegans
# Sequence of CYP3A4 (P08684 whole entry): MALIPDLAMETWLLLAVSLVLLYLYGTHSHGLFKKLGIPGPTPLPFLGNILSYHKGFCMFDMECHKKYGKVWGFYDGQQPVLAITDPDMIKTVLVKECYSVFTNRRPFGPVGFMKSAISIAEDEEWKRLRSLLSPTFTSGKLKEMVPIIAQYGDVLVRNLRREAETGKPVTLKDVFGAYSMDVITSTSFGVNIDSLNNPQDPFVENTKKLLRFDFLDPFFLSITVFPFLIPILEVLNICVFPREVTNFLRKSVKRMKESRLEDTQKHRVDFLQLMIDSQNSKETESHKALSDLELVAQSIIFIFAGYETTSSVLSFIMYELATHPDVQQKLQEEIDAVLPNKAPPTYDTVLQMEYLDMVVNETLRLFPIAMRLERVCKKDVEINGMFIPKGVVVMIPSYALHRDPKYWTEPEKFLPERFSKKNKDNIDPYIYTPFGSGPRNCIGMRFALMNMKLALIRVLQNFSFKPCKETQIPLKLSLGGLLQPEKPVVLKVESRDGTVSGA
# Sequence of hERG potassium channels (Q12809 whole entry): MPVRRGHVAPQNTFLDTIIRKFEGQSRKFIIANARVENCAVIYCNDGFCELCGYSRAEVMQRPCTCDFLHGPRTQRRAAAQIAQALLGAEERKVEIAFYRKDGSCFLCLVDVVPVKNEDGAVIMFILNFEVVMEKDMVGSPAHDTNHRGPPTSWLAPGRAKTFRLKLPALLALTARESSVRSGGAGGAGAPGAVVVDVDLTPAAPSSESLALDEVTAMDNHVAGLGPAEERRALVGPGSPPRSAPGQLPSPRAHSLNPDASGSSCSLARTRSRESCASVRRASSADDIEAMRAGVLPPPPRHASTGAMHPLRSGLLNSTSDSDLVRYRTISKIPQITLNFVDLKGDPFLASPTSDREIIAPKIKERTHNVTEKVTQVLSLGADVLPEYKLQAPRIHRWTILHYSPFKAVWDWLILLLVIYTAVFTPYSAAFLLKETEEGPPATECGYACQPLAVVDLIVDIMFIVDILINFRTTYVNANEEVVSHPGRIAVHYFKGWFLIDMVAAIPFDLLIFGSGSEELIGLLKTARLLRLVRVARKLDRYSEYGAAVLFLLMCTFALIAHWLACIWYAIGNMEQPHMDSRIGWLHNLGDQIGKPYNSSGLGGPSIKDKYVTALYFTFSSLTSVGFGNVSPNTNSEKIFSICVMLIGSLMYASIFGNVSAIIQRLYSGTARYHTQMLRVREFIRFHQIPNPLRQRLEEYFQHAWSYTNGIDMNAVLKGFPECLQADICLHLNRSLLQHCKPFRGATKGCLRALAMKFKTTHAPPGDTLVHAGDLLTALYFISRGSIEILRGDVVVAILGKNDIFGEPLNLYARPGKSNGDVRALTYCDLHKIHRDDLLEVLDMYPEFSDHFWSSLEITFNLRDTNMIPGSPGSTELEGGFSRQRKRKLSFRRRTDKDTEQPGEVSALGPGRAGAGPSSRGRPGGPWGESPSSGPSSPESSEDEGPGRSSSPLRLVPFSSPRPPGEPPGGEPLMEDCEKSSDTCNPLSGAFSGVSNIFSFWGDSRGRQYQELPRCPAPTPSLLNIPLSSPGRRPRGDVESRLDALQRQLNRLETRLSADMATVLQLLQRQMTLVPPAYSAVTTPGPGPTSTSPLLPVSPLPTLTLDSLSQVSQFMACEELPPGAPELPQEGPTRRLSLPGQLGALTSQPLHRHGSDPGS
# Sequence of CYP2D6 (P10635 whole entry): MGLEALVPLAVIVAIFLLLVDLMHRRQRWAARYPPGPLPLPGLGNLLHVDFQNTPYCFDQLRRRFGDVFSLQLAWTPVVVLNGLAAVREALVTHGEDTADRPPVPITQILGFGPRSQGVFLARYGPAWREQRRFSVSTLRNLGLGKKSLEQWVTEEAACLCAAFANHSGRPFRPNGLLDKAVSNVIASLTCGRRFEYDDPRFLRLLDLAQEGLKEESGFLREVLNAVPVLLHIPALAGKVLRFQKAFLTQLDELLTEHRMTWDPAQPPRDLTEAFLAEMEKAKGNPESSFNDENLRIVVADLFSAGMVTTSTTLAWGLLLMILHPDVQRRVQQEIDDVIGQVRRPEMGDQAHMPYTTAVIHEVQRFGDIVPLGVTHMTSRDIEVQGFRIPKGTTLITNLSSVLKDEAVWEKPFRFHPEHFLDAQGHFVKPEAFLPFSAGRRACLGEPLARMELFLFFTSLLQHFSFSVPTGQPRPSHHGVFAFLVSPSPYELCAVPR
# Sequence of CYP2C19 (P33261 whole entry, canonical isoform): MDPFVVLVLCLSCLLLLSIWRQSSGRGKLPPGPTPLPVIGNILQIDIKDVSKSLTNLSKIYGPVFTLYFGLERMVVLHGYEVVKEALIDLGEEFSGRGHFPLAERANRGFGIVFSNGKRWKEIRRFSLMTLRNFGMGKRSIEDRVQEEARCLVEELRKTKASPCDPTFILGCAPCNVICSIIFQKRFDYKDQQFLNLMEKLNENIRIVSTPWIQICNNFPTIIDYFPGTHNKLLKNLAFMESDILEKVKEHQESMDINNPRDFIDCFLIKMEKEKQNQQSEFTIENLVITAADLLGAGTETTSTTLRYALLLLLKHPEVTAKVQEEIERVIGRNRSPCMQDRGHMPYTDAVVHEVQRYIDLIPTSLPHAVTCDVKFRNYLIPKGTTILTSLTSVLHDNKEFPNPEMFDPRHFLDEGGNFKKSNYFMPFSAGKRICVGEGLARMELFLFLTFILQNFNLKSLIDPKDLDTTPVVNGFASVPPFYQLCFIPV
# Sequence of CYP2C9 (P11712 whole entry): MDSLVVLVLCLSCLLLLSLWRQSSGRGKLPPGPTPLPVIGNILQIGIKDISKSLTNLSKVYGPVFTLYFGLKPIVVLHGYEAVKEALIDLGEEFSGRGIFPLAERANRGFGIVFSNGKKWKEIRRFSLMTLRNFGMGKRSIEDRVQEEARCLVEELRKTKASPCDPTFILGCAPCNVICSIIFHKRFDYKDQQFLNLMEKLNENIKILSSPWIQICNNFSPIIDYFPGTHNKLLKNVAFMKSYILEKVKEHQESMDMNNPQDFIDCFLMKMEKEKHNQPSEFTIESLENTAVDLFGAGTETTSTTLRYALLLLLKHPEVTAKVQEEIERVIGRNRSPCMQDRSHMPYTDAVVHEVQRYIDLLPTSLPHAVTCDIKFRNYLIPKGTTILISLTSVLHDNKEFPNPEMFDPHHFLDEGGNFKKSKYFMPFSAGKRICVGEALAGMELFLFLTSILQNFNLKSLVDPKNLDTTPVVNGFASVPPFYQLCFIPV
compound,measurement,setting,value
O=C(Nc1ccc([N+](=O)[O-])cc1O)c1cc(F)ccc1O [A20],MIC,P. aeruginosa DK2 [1],50 to 100 µM
Polymyxin B [reference compound],CFU under oxidative stress (H2O2),P. aeruginosa DK2 [2],did not reduce CFU
same,"MIC, antibiotic alone",P. aeruginosa DK2 [1],256 mg/L
same,Effect on bacterial growth when used alone (time-kill),P. aeruginosa DK2 [3],"neither A22 (10 μmol/L = 3.67 μg/mL, or 20 μmol/L = 7.34 μg/mL) nor PB (0.5 or 1 μg/mL) significantly affected bacterial growth"
same,MIC of PB after 14 generations,P. aeruginosa DK2 [4],1024 mg/L
Colistin [reference compound],"MIC, antibiotic alone",P. aeruginosa DK2 [1],> 256 mg/L
O=C(NNc1ccc([N+](=O)[O-])cc1Cl)c1cc(F)ccc1O [A3],MIC,P. aeruginosa DK2 [1],50 to 100 µM
O=C(Nc1ccc(C(F)(F)F)cc1C(F)(F)F)c1cc(F)ccc1O [A22],"NOX activity, compound alone",P. aeruginosa DK2 [5],significantly increased
same,"NOX activity, in combination with PB",P. aeruginosa DK2 [5],further significant increase
same,pIC50,CYP1A2,5.21
same,HLM Remaining (t = 1 h),[6]; human liver microsomes,23.96%
same,half-life,"[6]; human, liver microsomes, pH 7.4",29.1 min
same,"Inhibitory effect on biofilm formation, combination",P. aeruginosa DK2 [7]; 8 μg/mL A22 with 0.25 or 0.5 μg/mL PB,significantly enhanced
same,"Biofilm formation, A22 alone","P. aeruginosa DK2 [7]; 4 and 8 μg/mL, crystal violet and CLSM",potent inhibitory activity against biofilm formation
same,MLM Remaining (t = 1 h),[8]; mouse liver microsomes,46.31%
same,half-life,"[8]; mouse, liver microsomes, pH 7.4",54.4 min
same,pIC50,CYP2C19,4.69
same,pIC50,CYP2C8,5.58
same,pIC50,293 T,< 3.82
same,pIC50,CYP2D6,5.73
same,pIC50,HUVEC,< 3.82
same,pIC50,CYP2B6,< 4.48
same,CFU under oxidative stress (H2O2),P. aeruginosa DK2 [2],significantly reduced CFU
same,pIC50,hERG potassium channels,5.16
same,ROS levels,P. aeruginosa DK2 [9],significantly elevating ROS levels
same,MIC,P. aeruginosa DK2 [1],> 1000 µM
same,fraction unbound at 5 h,[10],0.0206
same,Time of complete inhibition of bacterial growth,P. aeruginosa DK2 [3]; A22 10 μmol/L with PB 1 μg/mL,36 h
same,Time of complete inhibition of bacterial growth,P. aeruginosa DK2 [3]; A22 20 μmol/L with PB 1 μg/mL,24 h
same,Effect on bacterial growth when used alone (time-kill),P. aeruginosa DK2 [3],"neither A22 (10 μmol/L = 3.67 μg/mL, or 20 μmol/L = 7.34 μg/mL) nor PB (0.5 or 1 μg/mL) significantly affected bacterial growth"
same,Time of first substantial reduction in CFUs,P. aeruginosa DK2 [3]; A22 combined with PB,2 h
same,solubility at 24 h,Water solubility assay,4 µg/mL
same,pIC50,CYP2C9,6.54
same,"ATP levels, monotherapy",P. aeruginosa DK2 [11],reduced ATP levels
same,"Reduction in ATP levels, combined with PB",P. aeruginosa DK2 [11],even more pronounced
same,"Bacterial load in infected wounds, combination","P. aeruginosa DK2 [12]; A22 10 mg/kg and PB 1 mg/kg, versus control and monotherapy",significantly reduced bacterial loads in the infected wounds
same,"Bacterial load in infected wounds, monotherapy","P. aeruginosa DK2 [12]; A22 10 mg/kg or PB 1 mg/kg, after 7 days of treatment",neither A22 monotherapy (10 mg/kg) nor PB monotherapy (1 mg/kg) exhibited significant antibacterial effects
same,pIC50,CYP3A4,< 4.48
same,"Survival of PAO1-infected worms, combination",P. aeruginosa PAO1; 8 μg/mL A22 and 8 μg/mL PB,synergistically extended the lifespan of the worms
same,"Survival of PAO1-infected worms, monotherapy",P. aeruginosa PAO1; C. elegans N2 infected with P. aeruginosa PAO1,neither A22 nor PB had significant therapeutic effects
O=C(Nc1ccc([N+](=O)[O-])cc1C(F)(F)F)c1cc(F)ccc1O [A25],MIC,P. aeruginosa DK2 [1],50 to 100 µM
